Source: ChEMBL document CHEMBL1156110, “Novel N-hydroxybenzamide-based HDAC inhibitors with branched CAP group” (Bioorg Med Chem Lett, 2009)
Activity calls are given as the source filed them. The calls are words filed in the database; no cut-off is given here.

Legend:
[1] = test system: HepG2; assay: Antiproliferative activity against human HepG2 cells after 48 hrs by MTT assay; type: functional; conditions: HepG2, 48 h
[2] = Inhibition of HDAC
[3] = test system: A549; assay: Antiproliferative activity against human A549 cells after 48 hrs by MTT assay; type: functional; conditions: A549, 48 h
[4] = test system: PC-3; assay: Antiproliferative activity against human PC3 cells after 48 hrs by MTT assay; type: functional; conditions: PC-3, 48 h
[5] = test system: HCT-116; assay: Antiproliferative activity against human HCT116 cells after 48 hrs by MTT assay; type: functional; conditions: HCT-116, 48 h
[6] = test system: U-937; assay: Induction of granulocytic differentiation in human U937 cells assessed as CD11c positive PI negative cells at 5 uM after 30 hrs by FACS; type: functional, cell-based
Summary of the method: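 U937 human leukemia cells treated 30 h at 5 µM; differentiation scored by FACS as the percentage of CD11c-positive, PI-negative cells; values are the mean of four independent replicates.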

[7] = test system: U-937; assay: Cell cycle arrest in human U937 cells assessed as accumulation at S phase at 5 uM after 30 hrs by FACS; type: functional, cell-based
[8] = test system: U-937; assay: Induction of apoptosis in human U937 cells at 5 uM after 30 hrs by propidium iodide and annexin V staining; type: functional, cell-based
[9] = target: Histone deacetylase 1 (Homo sapiens, UniProt Q13547); assay: Inhibition of human recombinant HDAC1 expressed in baculovirus
[10] = target: T1, Protein deacetylase HDAC6 (Homo sapiens) (UniProt Q9UBN7); assay: Inhibition of HDAC6 in human U937 cells assessed as alpha-tubulin acetylation at 5 uM after 24 hrs by Western blot; type: cell-based; conditions: U-937
T1 sequence (whole entry): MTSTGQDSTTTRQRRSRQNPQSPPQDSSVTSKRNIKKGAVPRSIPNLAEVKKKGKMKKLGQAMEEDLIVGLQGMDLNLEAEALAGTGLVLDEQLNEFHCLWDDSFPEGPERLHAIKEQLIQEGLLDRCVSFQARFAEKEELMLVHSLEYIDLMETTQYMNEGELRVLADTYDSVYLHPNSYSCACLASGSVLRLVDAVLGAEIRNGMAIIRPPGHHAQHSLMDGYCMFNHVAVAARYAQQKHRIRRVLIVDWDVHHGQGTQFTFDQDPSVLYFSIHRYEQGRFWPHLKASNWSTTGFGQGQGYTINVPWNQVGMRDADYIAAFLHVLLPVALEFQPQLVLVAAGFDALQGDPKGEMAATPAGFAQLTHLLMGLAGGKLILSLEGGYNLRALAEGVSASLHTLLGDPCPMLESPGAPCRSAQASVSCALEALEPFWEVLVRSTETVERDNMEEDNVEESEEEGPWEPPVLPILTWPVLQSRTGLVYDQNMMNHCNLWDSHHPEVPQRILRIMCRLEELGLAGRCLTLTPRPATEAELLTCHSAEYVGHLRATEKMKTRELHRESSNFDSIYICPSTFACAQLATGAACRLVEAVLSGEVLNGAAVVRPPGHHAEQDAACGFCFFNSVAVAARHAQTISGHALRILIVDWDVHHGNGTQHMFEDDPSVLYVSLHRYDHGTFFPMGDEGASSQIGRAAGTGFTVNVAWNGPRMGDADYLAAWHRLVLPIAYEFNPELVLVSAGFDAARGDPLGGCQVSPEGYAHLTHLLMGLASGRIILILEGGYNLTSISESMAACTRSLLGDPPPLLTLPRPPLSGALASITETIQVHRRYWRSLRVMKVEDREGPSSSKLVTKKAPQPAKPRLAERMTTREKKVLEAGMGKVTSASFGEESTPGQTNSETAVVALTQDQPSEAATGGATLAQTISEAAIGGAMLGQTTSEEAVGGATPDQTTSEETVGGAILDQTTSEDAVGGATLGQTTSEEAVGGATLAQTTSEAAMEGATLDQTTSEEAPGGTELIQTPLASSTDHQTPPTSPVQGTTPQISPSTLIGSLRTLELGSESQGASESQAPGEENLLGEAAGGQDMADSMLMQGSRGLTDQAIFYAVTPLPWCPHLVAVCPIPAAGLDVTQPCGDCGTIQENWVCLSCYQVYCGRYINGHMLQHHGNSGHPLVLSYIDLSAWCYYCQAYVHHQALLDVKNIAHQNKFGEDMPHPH
Summary of the method: (§1)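 Human leukemia U937 cells exposed to 5 µM for 24 h. Acetyl-histone H3 was read by Western blot as a class I HDAC marker, and acetyl-α-tubulin as an HDAC6 marker.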

[11] = target: Histone deacetylase 4 (Homo sapiens, UniProt P56524); assay: Inhibition of human recombinant his tagged HDAC4 expressed in baculovirus
[12] = target: Histone deacetylase (Homo sapiens) (UniProt Q13547+O15379+Q9UBN7+Q92769+Q9UQL6+Q8WUI4+Q9BY41+Q96DB2+P56524+Q9UKV0+Q969S8); assay: Inhibition of HDAC in human U937 cells assessed as histone H3 acetylation at 5 uM after 24 hrs by Western blot; type: cell-based; conditions: U-937; summary of the method: as §1
[13] = test system: U-937; assay: Cell cycle arrest in human U937 cells assessed as accumulation at G1 phase at 5 uM after 30 hrs by FACS; type: functional, cell-based
[14] = test system: U-937; assay: Induction of p21WAF1/CIP1 expression in human U937 cells at 5 uM after 24 hrs by Western blot; type: functional, cell-based

Histone deacetylase 4, sequence (P56524 whole entry): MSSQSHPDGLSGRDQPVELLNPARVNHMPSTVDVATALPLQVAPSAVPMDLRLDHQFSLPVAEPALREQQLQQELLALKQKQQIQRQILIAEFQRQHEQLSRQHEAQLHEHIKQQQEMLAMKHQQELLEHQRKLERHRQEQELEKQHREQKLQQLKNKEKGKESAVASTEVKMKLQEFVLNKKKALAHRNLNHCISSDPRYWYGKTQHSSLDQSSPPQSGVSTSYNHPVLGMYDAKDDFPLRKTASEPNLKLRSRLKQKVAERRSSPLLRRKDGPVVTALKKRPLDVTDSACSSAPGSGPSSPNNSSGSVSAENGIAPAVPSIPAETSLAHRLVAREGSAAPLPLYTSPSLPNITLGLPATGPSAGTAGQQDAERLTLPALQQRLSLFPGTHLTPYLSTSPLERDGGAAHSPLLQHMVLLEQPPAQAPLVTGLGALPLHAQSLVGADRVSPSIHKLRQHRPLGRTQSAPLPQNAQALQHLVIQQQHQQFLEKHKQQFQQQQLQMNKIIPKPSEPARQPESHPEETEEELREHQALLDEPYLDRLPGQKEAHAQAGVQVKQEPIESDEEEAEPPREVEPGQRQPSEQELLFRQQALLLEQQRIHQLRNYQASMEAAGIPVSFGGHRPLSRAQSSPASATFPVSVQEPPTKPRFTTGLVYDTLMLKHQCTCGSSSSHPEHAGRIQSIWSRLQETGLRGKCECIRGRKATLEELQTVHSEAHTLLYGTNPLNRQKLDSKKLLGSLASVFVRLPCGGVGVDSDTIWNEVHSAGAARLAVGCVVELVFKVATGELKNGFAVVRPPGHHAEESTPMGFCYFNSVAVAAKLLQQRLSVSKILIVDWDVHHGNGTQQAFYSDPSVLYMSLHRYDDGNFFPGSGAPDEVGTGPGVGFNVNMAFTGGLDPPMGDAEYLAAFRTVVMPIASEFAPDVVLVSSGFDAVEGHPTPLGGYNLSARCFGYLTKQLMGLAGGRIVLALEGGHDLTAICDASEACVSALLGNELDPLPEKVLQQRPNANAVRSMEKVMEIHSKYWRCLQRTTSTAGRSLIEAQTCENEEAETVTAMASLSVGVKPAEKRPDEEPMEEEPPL
Histone deacetylase 1, sequence (Q13547 whole entry): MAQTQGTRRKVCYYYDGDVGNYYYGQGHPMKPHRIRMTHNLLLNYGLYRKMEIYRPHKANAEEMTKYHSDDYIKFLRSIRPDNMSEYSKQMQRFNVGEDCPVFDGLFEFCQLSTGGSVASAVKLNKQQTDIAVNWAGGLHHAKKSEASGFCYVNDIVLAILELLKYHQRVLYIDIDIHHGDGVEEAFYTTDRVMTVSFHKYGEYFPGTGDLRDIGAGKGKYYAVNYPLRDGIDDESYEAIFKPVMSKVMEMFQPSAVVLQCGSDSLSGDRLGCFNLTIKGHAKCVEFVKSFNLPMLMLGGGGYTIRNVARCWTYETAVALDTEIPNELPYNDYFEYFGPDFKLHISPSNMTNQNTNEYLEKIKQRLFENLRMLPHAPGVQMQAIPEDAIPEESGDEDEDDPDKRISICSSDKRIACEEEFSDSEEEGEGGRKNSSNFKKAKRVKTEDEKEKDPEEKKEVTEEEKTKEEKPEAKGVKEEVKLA

GI50 [1] [µM] | IC50 [2] [µM] | GI50 [3] [µM] | GI50 [4] [µM] | GI50 [5] [µM] | IC50 [9] [µM] | inhibition [10] | IC50 [11] [µM] | inhibition [12] | Compound | Activity [6] | Activity [7] | Activity [8] | Activity [13] | Activity [14]
63.5 | 0.053 | > 200 | 8.17 | 2.69 |  |  |  |  | O=C(CCCCCCC(=O)Nc1ccccc1)NO [VORINOSTAT] |  |  |  |  | 
11 | 1.67 | 8.63 | 1.22 | 0.58 |  |  |  |  | Cc1ccc(OCCCCN(Cc2ccc(C(=O)NO)cc2)c2ncc(-c3ccc(C)cc3)s2)cc1 | Active | Active | Active |  | 
2.55 | 0.052 | 3.31 | 9.16 | 5.8 |  |  |  |  | CCCN(Cc1ccc(C(=O)NO)cc1)c1ncc(-c2ccc(C)cc2)s1 |  |  |  |  | 
11.5 | 0.101 | 11.2 | 5.57 | 17.3 | 1.05 | Active | > 50 | Active | Cc1ccc(OCCN(Cc2ccc(C(=O)NO)cc2)c2ncc(-c3ccc(C)cc3)s2)cc1 | Active |  | Active | Active | Active
12 | 0.041 | 14 | 7.86 | 8.81 | 2.3 | inactive | > 50 | Active | Cc1ccc(-c2cnc(N(CCOc3ccccc3)Cc3ccc(C(=O)NO)cc3)s2)cc1 | Active |  | Active | Active | Active
7.02 | 4.33 | 9.14 | 5.06 | 23.3 |  |  |  |  | CCCCCN(Cc1ccc(C(=O)NO)cc1)c1ncc(-c2ccc(C)cc2)s1 |  |  |  |  | 
4.3 | 1.35 | 4.78 | 6.41 | 8.78 |  |  |  |  | CCCCN(Cc1ccc(C(=O)NO)cc1)c1ncc(-c2ccc(C)cc2)s1 |  |  |  |  | 
34 | 3.11 | 4.41 | 10.3 | 48.8 |  |  |  |  | Cc1ccc(-c2cnc(N(Cc3ccccc3)Cc3ccc(C(=O)NO)cc3)s2)cc1 |  |  |  |  | 
23.4 | 0.195 | 2.53 | 17.5 | 4.14 |  | Active |  | Active | Cc1ccc(-c2cnc(N(CCCOc3ccccc3)Cc3ccc(C(=O)NO)cc3)s2)cc1 |  |  |  | Active | Active
1.12 | 0.054 | 2.7 | 10.3 | 6.87 |  |  |  |  | CCN(Cc1ccc(C(=O)NO)cc1)c1ncc(-c2ccc(C)cc2)s1 |  |  |  |  | 
16.6 | 0.057 | 14.2 | 10.3 | 0.68 |  | Active |  | Active | Cc1ccc(-c2cnc(N(CCCCOc3ccccc3)Cc3ccc(C(=O)NO)cc3)s2)cc1 |  |  |  | Active | 
8.76 | 1.59 | 4.63 | 13.3 | 6.5 |  |  |  |  | CCCCCCCCN(Cc1ccc(C(=O)NO)cc1)c1ncc(-c2ccc(C)cc2)s1 |  |  |  |  | 
7.42 | 0.494 | 20.4 | 9.34 | 5.9 |  |  |  |  | Cc1ccc(-c2cnc(N(Cc3ccc(C(=O)NO)cc3)CC(C)C)s2)cc1 |  |  |  |  | 
12.2 | 1.07 | 32.5 | 9.33 | 12.6 |  | Active |  | Active | Cc1ccc(OCCCN(Cc2ccc(C(=O)NO)cc2)c2ncc(-c3ccc(C)cc3)s2)cc1 |  |  |  | Active | Active
7.42 | 2.79 | 3.71 | 5.27 | 4.85 |  |  |  |  | CCCCCCN(Cc1ccc(C(=O)NO)cc1)c1ncc(-c2ccc(C)cc2)s1 |  |  |  |  | 
2.18 | 0.168 | 3.83 | 1.15 | 7.8 |  |  |  |  | Cc1ccc(-c2cnc(N(Cc3ccc(C(=O)NO)cc3)C(C)C)s2)cc1 |  |  |  |  | 
